MC4R barr agon: human MC4R agonism via beta-arrestin; P32245; U2OS MC4R beta-arrestin complementation, luminescence; percent of melanotan II response, DMSO zero; activation, % at 8.9 µM; 0.98% of 360,000 active;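 active means activation above a per-plate cutoff, the mean activation of sample wells on that plate plus 3 SD, cut at about 8% in these data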
Lipid droplet: modulators of hepatic lipid droplet formation; 0.4% of 240,000 active; inhibition, % at 6.5 µM; AID 1656; AML12 mouse hepatocytes, oleate lipid droplets, BODIPY imaging;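 active means lipid droplet intensity inhibited by at least 50%, with more than 500 cells counted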
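Material – AML12 mouse liver cells · Also added – oleate loading, 100 µM · Compound dosing – 6.5 µM single-point dosing · Times – overnight treatment with compound plus oleate · Measured by – fluorescence imaging, 20x objective, two fields per well · Read-out – percent inhibition of filter-corrected integrated lipid droplet intensity per well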
HTR2A ag: agonists of mouse serotonin 5-HT2A receptor (HTR2A) | P35363 | CHO-K1 mHTR2A beta-arrestin complementation, luminescence; percent of 30 µM serotonin response | activation, % at 7.6 µM | 0.66% of 360,000 active;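 active means activation above a run cutoff, the mean activation of all tested compounds plus 3 SD, cut at about 14% in these data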;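 further: 0% = plate median of compound wells and 100% = 30 µM serotonin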
NTR1 ag: NTR1 (human) agonism; activation, % at 20 µM; NTR1-U2OS beta-arrestin-GFP spot imaging, agonist mode; 0.17% of 330,000 active;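 active means activation at or above 40% of the spot to cytoplasm intensity ratio, with at least 20 cells analyzed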;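 further: 0% = DMSO without peptide and 100% = 100 nM NTR1 peptide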
PREPL inhibitor: inhibitors of human prolyl oligopeptidase-like enzyme PREPL; Q4J6C6; AID 2751; recombinant PREPL, fluorescence polarization activity-based probe; inhibition, % at 5.96 µM; 0.68% of 320,000 active; in the data active means inhibition above about 43%;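 further: 0% = enzyme with DMSO and 100% = wells lacking enzyme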
Target sequence (Q4J6C6 whole entry, looked up): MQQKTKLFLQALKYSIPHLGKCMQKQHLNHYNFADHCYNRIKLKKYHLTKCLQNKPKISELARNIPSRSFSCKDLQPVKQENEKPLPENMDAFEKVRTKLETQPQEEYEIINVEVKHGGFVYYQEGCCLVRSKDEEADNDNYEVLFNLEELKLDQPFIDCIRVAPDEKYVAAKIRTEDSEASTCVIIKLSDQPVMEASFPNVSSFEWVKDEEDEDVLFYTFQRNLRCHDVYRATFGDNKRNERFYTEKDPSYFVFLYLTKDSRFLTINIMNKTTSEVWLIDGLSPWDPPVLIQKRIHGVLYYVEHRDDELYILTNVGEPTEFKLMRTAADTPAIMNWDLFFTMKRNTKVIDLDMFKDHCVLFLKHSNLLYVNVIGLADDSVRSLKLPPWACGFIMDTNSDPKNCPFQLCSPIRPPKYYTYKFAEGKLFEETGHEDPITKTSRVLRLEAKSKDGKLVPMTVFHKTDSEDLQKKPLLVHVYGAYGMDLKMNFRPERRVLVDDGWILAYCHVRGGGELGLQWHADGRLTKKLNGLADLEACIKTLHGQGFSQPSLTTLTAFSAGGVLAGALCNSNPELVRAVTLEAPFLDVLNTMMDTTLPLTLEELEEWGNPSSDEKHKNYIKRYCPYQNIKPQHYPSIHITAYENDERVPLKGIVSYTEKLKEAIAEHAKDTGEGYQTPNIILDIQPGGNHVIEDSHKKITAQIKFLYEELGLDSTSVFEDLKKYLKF
MC4R antagonist: blocks human MC4R cAMP signaling; 0.48% of 360,000 active; P32245; MC4R-expressing cells, MTII-stimulated cAMP, LANCE TR-FRET; AID 540295; inhibition, % at 6.5 µM;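 active means inhibition above its plate's cutoff, the mean of tested wells on that plate plus 3 SD, cut at about 29% in these data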;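 further: 0% = Melanotan II alone and 100% = Melanotan II plus saturating MCL0020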
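Material: human MC4R-expressing U2OS cells. Probe or stimulus: Melanotan II challenge. Dosing: 6.5 µM single dose. Times: 30-min compound, 1-h challenge, 1-h detection, room temperature. Technique: TR-FRET with Eu-cAMP and labeled anti-cAMP, 671 nm. Replication: singlicate.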
MC4R barr conf: human MC4R beta-arrestin agonism confirmation. shares compounds with MC4R barr agon. U2OS MC4R beta-arrestin recruitment, luminescence; scaled DMSO 0%, Melanotan II 100%. activation, % at 8.9 µM. 31% of 2,400 active. AID 602192;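 active means mean activation across replicates above the hit cutoff set in the earlier primary screen, cut at about 8% in these data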
MOR-DOR barr ag: activates mu-delta opioid heterodimer, MC4R agonist counter-screen | shares compounds with MC4R barr agon | U2OS PathHunter beta-arrestin, beta-gal luminescence; percent of deltorphin B response, DMSO zero | activation, % at 9.2 µM | 5.8% of 2,400 active;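 active means mean activation across replicates exceeds the hit threshold derived in the earlier primary screen, cut at about 18% in these data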;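 further: 100% = deltorphin B at 0.9 µM final and 0% = DMSO alone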
* = called active by the depositor; · = no result given. Most compounds without a hit are left out; they make up all but 2.7% or so of the library.

SMILES	MC4R barr agon	Lipid droplet	HTR2A ag	NTR1 ag	PREPL inhibitor	MC4R antagonist	MC4R barr conf	MOR-DOR barr ag
Cc1ccc(OCC(=O)NCCCNC(=O)c2ccccn2)cc1	-1	-3	9	2	-17	-5	·	·
COc1ccc(-c2csc3ncnc(Nc4ccc(O)cc4)c23)cc1	14*	-10	1	6	12	22	5	10
CCCN(CCC)Cc1c(C(=O)N/N=C/c2ccc(C)o2)nnn1-c1nonc1N	13*	-21	-1	0	3	6	3	14
COc1ccc(-c2nn(-c3ccccc3)cc2/C=N/NC(=O)c2ccc(Br)o2)cc1	0	·	1	7	-4	-1	·	·
Cc1cccc(N2CCN(C(=S)Nc3ccc4nc(N5CCN(C)CC5)cc(C)c4c3)CC2)c1C	11*	-2	-7	·	·	7	13*	13
O=C(c1ccco1)N1CCCC(N2CCN(c3cccc(C(F)(F)F)c3)CC2)C1 (stereo unspecified)	-3	1	-9	2	11	13	·	·
COc1ccc(Cc2nnc(NC(=O)CSc3ccccc3)s2)cc1	14*	10	3	4	3	-6	3	3
CC(=O)NC12CC3CC(C1)CC(C(=O)Oc1ccc(N(C)S(=O)(=O)c4cc(C)ccc4C)cc1)(C3)C2	-2	·	8	16	4	7	·	·
O=C(N/N=C/c1ccccc1)c1ccc(OCc2ccccc2)cc1	12*	2	-2	3	5	0	3	4
O=C1N/C(=C/c2cccn2-c2ccccc2)C(=O)N1Cc1ccc(F)cc1	17*	-8	2	5	0	-7	2	5
Cc1nonc1C1CCCN1C(=O)c1cc(COc2ccc(F)cc2F)on1 (stereo unspecified)	0	-10	-4	0	21	11	·	·
CC(OC(=O)C1CC1)C(=O)Nc1cc(Cl)cc(Cl)c1 (stereo unspecified)	-1	·	2	-2	-3	-5	·	·
Cc1ccc(NC(=O)c2ccc(NCCc3ccccc3)c([N+](=O)[O-])c2)cc1F	3	-30	3	8	16	20	·	·
COc1cc(NC(=O)c2cccc3c2C(=O)N(Cc2cccnc2)C3)cc(OC)c1OC	-1	4	-1	0	23	-14	·	·
Cc1cc(NC(=O)c2cncc(Br)c2)ccc1NC(=O)c1cc2ccccc2o1	10*	-2	-2	7	5	6	17*	10
CN1C(=O)/C(=C/c2ccc(OCc3ccc(F)cc3)cc2)NC1=S	20*	-1	4	8	14	-4	7	13
CN(C)S(=O)(=O)c1ccc(S(=O)(=O)N(CC(=O)Nc2ccccc2)Cc2ccco2)cc1	1	·	-4	1	0	3	·	·
CCOCC(=O)Nc1c(C(=O)Nc2ccc(OC)cc2OC)oc2ccccc12	13*	-7	-2	11	15	3	9.9*	6
COc1cccc(NC(=O)CN(C)C(=O)c2c(C)nn(-c3ccccc3)c2Cl)c1	-2	·	-1	0	7	4	·	·
Cc1c(CCOC(=O)c2ccccc2)sc[n+]1CC(=O)c1ccc(Br)cc1	1	·	0	0	13	13	·	·
COc1ccc(CC(=O)Nc2ccncc2Cl)cc1	-4	-39	12	0	2	-3	·	·
O=c1cc(/C=C/c2ccccc2)oc2c1ccc1ccccc12	29*	0	-3	26	-12	6	16*	4
O=C(NC(=S)N1CCN(c2ccccc2)CC1)c1ccc(S(=O)(=O)N2CCOCC2)cc1	-1	-1	3	0	3	19	·	·
COC(=O)c1nn(C)c(=O)[nH]c1=O	0	·	2	·	·	10	·	·
O=C(Nc1ccc(O)cc1)c1cc2ccccc2c(=O)s1	1	-10	-4	4	8	17	·	·
SMILES	MC4R barr agon	Lipid droplet	HTR2A ag	NTR1 ag	PREPL inhibitor	MC4R antagonist	MC4R barr conf	MOR-DOR barr ag
Cc1ccc2nc(N(CCN(C)C)C(=O)/C=C/c3cccs3)sc2c1	16*	2	-4	7	20	-18	6	4
CCN(CC(=O)Nc1c(F)cccc1F)C(=O)C1COc2ccccc2O1 (stereo unspecified)	0	·	3	0	14	15	·	·
CCN(C(=O)COC(=O)CCC(=O)c1ccccc1)c1c(N)n(Cc2ccccc2)c(=O)[nH]c1=O	-5	·	4	-2	16	5	·	·
Cc1ccc(C)c(C(=O)OCC(=O)NC(=O)NCc2ccccc2)c1	13*	·	-3	·	·	20	7	11
O=C(NC1CCSc2ccccc21)c1ccc(C(F)(F)F)cc1 (stereo unspecified)	9.7*	-9	-2	0	-9	6	1	5
Cc1onc(-c2ccccc2Cl)c1C(=O)N1C=CC(C(F)(F)F)=NCC1	0	5	-2	0	7	0	·	·
CCOc1cc(CC(=O)N[C@@H](CC(C)C)c2ccccc2N2CCCCC2)ccc1C(=O)O	1	-14	1	-1	9	4	·	·
Clc1ccc(CSc2cnnc3ccccc23)cc1Cl	13*	·	1	·	·	-9	3	3
O=C(COc1ccc(-n2cnnn2)cc1)Nc1cc(Cl)cc(Cl)c1	17*	·	-5	0	·	0	5	8
COc1ccc(CNc2nc(NCc3ccc(OC)cc3)c3[nH]cnc3n2)cc1	12*	3	-4	6	10	5	8.8*	3
Cc1c(C)c(C)c(CN2CCCC2)c(C)c1C	-2	-13	-1	0	6	15	·	·
NC(=O)Cc1nc(-c2ccccc2)cs1	-1	20	3	2	1	9	·	·
C#CCOCCOCCOCCNc1nc(N2CCN(C(=O)[C@H](Cc3ccc(O)cc3)n3cc([C@@H](N)CC(C)C)nn3)CC2)nc(N2CCN(C(=O)[C@H](Cc3ccc(O)cc3)n3cc([C@@H](N)CC(C)C)nn3)CC2)n1	·	-1	·	2	21	·	·	·
Nc1nonc1-n1nnc(C(=O)N/N=C/c2ccc(OCc3ccc(F)cc3)cc2)c1COc1ccccc1	19*	-12	-1	5	1	20	8	3
Cc1cc(NC(=O)COC(=O)c2oc3c(ccc4ccccc43)c2C)no1	18*	-15	3	2	-2	17	6	6
COc1cccc(NC(=O)CCS(=O)(=O)c2ccc3c(c2)oc(=O)n3C)c1	-2	-14	1	1	6	-3	·	·
CON(C)C(=O)C[C@@H]1C[C@H](OC(=O)c2ccc([N+](=O)[O-])cc2)CN1C(=O)OC(C)(C)C	-3	·	2	1	6	3	·	·
Oc1ccccc1-c1nc(NCc2ccccc2)c2ccccc2n1	12*	-1	-4	11	2	2	8	5

Screening results as filed in PubChem BioAssay.
